Test results reported in ChEMBL document CHEMBL2434840, “Discovery of 4-amino-2-(thio)phenol derivatives as novel protein kinase and angiogenesis inhibitors for the treatment of cancer: synthesis and biological evaluation. Part II” (Eur J Med Chem, 2013).
The source made the active and inactive calls. No cut-off for these calls is given here.

Experiments:
[1] = biological target: Vascular endothelial growth factor receptor 2 (Homo sapiens) (UniProt P35968); experiment: Inhibition of VEGFR2 (unknown origin) phosphorylation at 1 ug/mL by cell-based Western blotting analysis
Chain of Vascular endothelial growth factor receptor 2 (Homo sapiens) (P35968 whole entry): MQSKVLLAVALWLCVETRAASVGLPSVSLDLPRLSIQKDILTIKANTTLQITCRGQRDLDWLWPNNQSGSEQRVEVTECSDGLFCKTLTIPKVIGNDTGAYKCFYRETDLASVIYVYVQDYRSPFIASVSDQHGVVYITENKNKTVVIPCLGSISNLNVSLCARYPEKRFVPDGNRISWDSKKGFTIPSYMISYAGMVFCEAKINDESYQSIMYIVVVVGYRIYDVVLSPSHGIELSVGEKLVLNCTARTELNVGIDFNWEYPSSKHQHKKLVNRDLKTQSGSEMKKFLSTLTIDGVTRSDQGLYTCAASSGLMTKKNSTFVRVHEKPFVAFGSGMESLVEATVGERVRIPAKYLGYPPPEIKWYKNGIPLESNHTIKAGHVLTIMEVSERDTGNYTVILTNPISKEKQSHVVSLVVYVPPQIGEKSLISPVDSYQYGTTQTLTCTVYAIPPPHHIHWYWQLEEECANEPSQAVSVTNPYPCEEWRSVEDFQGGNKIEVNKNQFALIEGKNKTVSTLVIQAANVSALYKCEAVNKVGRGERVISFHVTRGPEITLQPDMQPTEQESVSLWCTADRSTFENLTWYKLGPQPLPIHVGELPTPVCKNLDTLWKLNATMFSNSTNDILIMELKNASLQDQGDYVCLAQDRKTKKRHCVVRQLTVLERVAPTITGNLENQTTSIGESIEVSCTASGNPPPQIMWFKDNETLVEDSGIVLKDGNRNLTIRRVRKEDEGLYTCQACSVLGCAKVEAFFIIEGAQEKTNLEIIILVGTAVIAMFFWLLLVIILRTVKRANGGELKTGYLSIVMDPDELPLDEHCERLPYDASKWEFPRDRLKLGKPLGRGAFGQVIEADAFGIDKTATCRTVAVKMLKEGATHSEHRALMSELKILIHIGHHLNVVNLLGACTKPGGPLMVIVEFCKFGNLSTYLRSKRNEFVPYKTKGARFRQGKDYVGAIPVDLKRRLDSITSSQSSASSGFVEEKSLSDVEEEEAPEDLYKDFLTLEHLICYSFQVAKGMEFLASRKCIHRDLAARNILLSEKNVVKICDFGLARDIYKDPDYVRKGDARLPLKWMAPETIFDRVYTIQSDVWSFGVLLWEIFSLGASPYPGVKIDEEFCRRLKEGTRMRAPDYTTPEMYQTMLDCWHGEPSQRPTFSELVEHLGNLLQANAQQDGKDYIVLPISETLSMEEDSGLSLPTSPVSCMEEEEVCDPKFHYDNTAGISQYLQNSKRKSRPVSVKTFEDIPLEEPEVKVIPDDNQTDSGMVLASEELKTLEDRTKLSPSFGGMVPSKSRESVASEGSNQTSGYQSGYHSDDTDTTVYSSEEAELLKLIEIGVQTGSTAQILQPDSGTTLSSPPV

[2] = biological target: Vascular endothelial growth factor receptor 2 (Homo sapiens) (UniProt P35968); experiment: Inhibition of VEGFR2 (unknown origin) phosphorylation at 5 ug/mL by cell-based Western blotting analysis
Thoracic aorta [3] = experiment: Antiangiogenic activity in Sprague-Dawley rat thoracic aorta rings assessed as reduction of microvessel outgrowth at 0.1 uM treated every other day for 6 days by Matrigel assay; format: functional, tissue-based
Summary of the method: (§1)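 Aortas were taken from male Sprague Dawley rats aged 8–10 weeks and cleaned of fibroadipose tissue. 1-mm rings were embedded between two 100 μL Matrigel layers and set 30 min at 37 °C, 5% CO2. Compound, pazopanib or 0.5% DMSO vehicle was added every other day for 6 days. Outgrowth was photographed on day 7 at ×200. Three independent experiments.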

HUVEC [4] = experiment: Antiangiogenic activity in HUVEC assessed as inhibition of tube formation at 0.1 uM after 6 hrs by Matrigel assay; format: functional, cell-based; conditions: Homo sapiens
Summary of the method: (§2)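 HUVECs seeded at 40,000 cells/well on Matrigel (gelled 30 min, 37 °C, 5% CO2) in M199 with 5% FBS plus compound or 0.5% DMSO vehicle; pazopanib positive control; 6 h at 37 °C, 5% CO2. Tube networks were scored by phase-contrast microscopy and photographed at ×100. Three independent experiments.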

[5] = biological target: ALK tyrosine kinase receptor (Homo sapiens) (UniProt Q9UM73); experiment: Inhibition of ALK (unknown origin) at 10 uM after 30 mins by fluorescence assay relative to control
Chain of ALK tyrosine kinase receptor (Homo sapiens) (Q9UM73 19-1620 limits assumed): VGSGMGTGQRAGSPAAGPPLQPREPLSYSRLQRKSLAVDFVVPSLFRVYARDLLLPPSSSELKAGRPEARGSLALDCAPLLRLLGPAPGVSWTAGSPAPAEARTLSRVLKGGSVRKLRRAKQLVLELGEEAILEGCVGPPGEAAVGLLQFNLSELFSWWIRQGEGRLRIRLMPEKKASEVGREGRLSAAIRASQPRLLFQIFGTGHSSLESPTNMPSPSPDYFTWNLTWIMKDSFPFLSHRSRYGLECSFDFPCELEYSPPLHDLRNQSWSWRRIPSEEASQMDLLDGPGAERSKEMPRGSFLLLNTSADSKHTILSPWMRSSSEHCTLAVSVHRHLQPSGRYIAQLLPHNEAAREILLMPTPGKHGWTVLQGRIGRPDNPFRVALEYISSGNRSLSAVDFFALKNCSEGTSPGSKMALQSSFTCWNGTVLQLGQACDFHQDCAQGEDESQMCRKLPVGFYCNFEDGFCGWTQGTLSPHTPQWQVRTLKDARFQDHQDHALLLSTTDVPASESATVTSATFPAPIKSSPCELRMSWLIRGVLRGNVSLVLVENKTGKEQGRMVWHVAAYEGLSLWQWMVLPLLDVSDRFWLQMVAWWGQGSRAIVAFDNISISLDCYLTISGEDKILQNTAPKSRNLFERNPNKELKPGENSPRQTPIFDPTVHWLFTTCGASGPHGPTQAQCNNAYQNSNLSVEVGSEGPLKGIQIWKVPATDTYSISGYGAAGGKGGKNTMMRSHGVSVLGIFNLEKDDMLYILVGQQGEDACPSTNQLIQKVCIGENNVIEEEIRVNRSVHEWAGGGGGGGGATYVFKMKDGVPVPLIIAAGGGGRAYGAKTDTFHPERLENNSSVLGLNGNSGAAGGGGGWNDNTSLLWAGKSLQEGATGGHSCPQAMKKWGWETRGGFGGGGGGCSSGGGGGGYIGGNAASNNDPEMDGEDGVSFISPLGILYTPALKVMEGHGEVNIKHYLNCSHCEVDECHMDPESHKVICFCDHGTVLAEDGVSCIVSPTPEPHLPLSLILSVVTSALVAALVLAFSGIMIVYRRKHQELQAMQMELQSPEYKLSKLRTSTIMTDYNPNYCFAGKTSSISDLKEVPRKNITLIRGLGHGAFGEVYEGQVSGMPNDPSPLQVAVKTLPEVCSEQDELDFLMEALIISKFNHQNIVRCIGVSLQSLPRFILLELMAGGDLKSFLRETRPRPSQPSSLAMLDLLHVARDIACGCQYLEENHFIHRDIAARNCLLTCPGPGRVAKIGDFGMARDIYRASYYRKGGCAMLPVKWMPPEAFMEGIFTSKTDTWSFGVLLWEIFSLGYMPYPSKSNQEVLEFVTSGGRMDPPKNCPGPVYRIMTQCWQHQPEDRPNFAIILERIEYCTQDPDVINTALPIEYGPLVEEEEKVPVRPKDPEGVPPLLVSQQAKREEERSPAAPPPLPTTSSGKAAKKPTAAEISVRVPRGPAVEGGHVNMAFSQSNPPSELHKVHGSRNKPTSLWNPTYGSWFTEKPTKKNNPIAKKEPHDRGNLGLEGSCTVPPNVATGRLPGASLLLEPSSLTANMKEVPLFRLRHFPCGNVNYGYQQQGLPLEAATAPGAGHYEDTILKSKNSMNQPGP
Summary of the method: (§3)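 Enzyme plus compound (10 μM screen) or water in Hepes/Tris pH 7.4, EGTA/Tris, MgCl2, DTT and 0.008% Tween 20. Substrate and ATP started the reaction, 30 min at room temperature. EDTA stop, then europium-labelled anti-phospho-PT66 antibody for 60 min and TR-FRET read. Basal wells had no enzyme. Percent inhibition of control activity; staurosporine reference; duplicate.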

[6] = biological target: T1, RAC-alpha serine/threonine-protein kinase (Homo sapiens, UniProt P31749); experiment: Inhibition of AKT (unknown origin) at 10 uM after 30 mins by fluorescence assay relative to control; summary of the method: as §3
T1 sequence (P31749 whole entry): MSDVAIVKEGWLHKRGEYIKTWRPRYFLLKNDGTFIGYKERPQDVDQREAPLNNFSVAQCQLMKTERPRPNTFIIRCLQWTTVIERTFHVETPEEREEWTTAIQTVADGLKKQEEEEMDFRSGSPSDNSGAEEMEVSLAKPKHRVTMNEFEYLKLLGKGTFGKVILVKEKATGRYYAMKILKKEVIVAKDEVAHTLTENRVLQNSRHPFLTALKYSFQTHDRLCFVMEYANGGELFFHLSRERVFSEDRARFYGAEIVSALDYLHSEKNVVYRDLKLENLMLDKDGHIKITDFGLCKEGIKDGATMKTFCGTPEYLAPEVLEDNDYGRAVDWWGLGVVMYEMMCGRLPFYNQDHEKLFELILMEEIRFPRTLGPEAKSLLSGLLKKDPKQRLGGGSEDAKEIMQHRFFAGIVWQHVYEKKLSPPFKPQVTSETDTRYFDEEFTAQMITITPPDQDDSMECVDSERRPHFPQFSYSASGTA

HUVEC [7] = experiment: Antiangiogenic activity in HUVEC assessed as inhibition of tube formation at 10 uM after 6 hrs by Matrigel assay; format: functional, cell-based; conditions: Homo sapiens; summary of the method: as §2
Thoracic aorta [8] = experiment: Antiangiogenic activity in Sprague-Dawley rat thoracic aorta rings assessed as reduction of microvessel outgrowth at 10 uM treated every other day for 6 days by Matrigel assay; format: functional, tissue-based; summary of the method: as §1
[9] = biological target: T1, RAC-alpha serine/threonine-protein kinase; experiment: Inhibition of AKT (unknown origin) after 30 mins by fluorescence assay
Thoracic aorta [10] = experiment: Antiangiogenic activity in Sprague-Dawley rat thoracic aorta rings assessed as reduction of microvessel outgrowth at 1 uM treated every other day for 6 days by Matrigel assay; format: functional, tissue-based; summary of the method: as §1
[11] = biological target: Tyrosine-protein kinase ABL1 (Homo sapiens, UniProt P00519); experiment: Inhibition of ABL (unknown origin) after 30 mins by fluorescence assay
Chain of Tyrosine-protein kinase ABL1 (P00519 whole entry): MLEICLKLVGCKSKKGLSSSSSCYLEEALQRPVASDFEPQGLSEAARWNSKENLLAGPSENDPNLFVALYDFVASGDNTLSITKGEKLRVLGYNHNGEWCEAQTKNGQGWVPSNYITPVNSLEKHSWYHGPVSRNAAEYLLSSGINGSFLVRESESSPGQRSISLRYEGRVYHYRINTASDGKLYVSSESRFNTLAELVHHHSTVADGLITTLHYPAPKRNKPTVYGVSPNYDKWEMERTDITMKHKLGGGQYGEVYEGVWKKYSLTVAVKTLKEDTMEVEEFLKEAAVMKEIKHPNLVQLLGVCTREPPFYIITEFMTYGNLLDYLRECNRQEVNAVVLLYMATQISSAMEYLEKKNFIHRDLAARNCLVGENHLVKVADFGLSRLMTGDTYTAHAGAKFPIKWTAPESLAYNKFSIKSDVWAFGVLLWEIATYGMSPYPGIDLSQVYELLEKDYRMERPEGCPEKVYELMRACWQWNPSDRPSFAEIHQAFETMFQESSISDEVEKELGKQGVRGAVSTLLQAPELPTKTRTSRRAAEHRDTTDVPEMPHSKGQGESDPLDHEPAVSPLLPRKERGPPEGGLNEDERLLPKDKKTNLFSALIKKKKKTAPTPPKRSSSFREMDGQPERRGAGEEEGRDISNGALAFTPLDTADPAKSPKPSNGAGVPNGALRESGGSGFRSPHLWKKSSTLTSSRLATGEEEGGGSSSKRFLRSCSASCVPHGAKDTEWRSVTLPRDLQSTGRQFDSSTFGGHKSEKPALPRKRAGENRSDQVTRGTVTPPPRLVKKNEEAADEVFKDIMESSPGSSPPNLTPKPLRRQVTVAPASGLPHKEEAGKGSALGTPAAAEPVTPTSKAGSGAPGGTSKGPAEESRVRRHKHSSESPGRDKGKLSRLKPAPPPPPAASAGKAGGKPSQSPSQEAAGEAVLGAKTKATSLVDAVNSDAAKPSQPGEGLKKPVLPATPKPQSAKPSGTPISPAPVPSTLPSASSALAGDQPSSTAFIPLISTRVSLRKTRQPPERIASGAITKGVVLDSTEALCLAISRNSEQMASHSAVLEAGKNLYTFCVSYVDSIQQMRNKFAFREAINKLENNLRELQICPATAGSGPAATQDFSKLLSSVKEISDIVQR

HUVEC [12] = experiment: Antiangiogenic activity in HUVEC assessed as inhibition of tube formation after 6 hrs by Matrigel assay; format: functional, cell-based; conditions: Homo sapiens; summary of the method: as §2
Thoracic aorta [13] = experiment: Antiangiogenic activity in Sprague-Dawley rat thoracic aorta rings assessed as reduction of microvessel outgrowth treated every other day for 6 days by Matrigel assay; format: functional, tissue-based; summary of the method: as §1

| Structure (SMILES) | inhibition [5] | inhibition [6] | further results |
| --- | --- | --- | --- |
| Cc1ccc(Nc2nccc(N(C)c3ccc4c(C)n(C)nc4c3)n2)cc1S(N)(=O)=O | – | – | inhibition [1]: Active; inhibition [2]: Active; inhibition (Thoracic aorta [3]): Active; inhibition (HUVEC [4]): Active |
| O=C(Nc1ccc(O)c(Sc2ncn[nH]2)c1)c1ccc([N+](=O)[O-])cc1 | inactive | 50.7% | – |
| CS(=O)(=O)Nc1ccc(O)c(Sc2ncn[nH]2)c1 | 15.9% | 14.3% | – |
| Cc1cc(C)c(S(=O)(=O)Nc2ccc(O)c(Sc3nc[nH]n3)c2)c(C)c1 | 18% | 19.7% | – |
| O=[N+]([O-])c1ccc(S(=O)(=O)Nc2ccc(O)c(Sc3ncnc4nc[nH]c34)c2)cc1 | inactive | 37.5% | – |
| Cc1nnc(Sc2cc(NC(=O)c3ccc([N+](=O)[O-])cc3)ccc2O)s1 | 14% | 12.3% | – |
| O=S(=O)(Nc1ccc(O)c(Sc2ncn[nH]2)c1)c1ccc2ccccc2c1 | inactive | inactive | – |
| COc1ccc(S(=O)(=O)Nc2ccc(O)c(Sc3nc[nH]n3)c2)cc1 | 29.5% | 12.1% | – |
| O=C(Nc1ccc(O)c(Sc2nncs2)c1)c1ccc([N+](=O)[O-])cc1 | inactive | inactive | – |
| O=[N+]([O-])c1ccc(S(=O)(=O)Nc2ccc(O)c(Sc3nncs3)c2)cc1 | 11.4% | 14.9% | – |
| Cn1nnnc1Sc1cc(NS(=O)(=O)c2ccc([N+](=O)[O-])cc2)ccc1O | inactive | 11.5% | – |
| Cc1ccc(S(=O)(=O)Nc2ccc(O)c(Sc3nc[nH]n3)c2)cc1 | 15.3% | 29.8% | – |
| Cc1nnc(Sc2cc(NS(=O)(=O)c3ccc([N+](=O)[O-])cc3)ccc2O)s1 | 21.8% | 14.2% | – |
| CN[C@@H]1C[C@H]2O[C@@](C)([C@@H]1OC)n1c3ccccc3c3c4c(c5c6ccccc6n2c5c31)C(=O)NC4 | – | 96.5% | – |
| O=C(Nc1ccc(O)c(Sc2ncnc3nc[nH]c23)c1)c1ccc([N+](=O)[O-])cc1 | 21.9% | 64.6% | inhibition (HUVEC [7]): inactive; inhibition (Thoracic aorta [8]): inactive; inhibition [2]: Active |
| O=S(=O)(Nc1ccc(O)c(Sc2ncn[nH]2)c1)c1cccc2ccccc12 | 10% | 20.4% | – |
| O=S(=O)(Nc1ccc(O)c(Sc2ncn[nH]2)c1)c1c(Cl)cccc1Cl | 10.3% | 48.4% | – |
| O=[N+]([O-])c1ccc(S(=O)(=O)Nc2ccc(O)c(Sc3ncn[nH]3)c2)cc1 | 49.4% | 100% | inhibition [1]: Active; IC50 [9]: 1260 nM; inhibition (Thoracic aorta [10]): Active; IC50 [11]: 1500 nM; inhibition [2]: Active; inhibition (HUVEC [12]): Dose-dependent effect; Activity (Thoracic aorta [13]): Dose-dependent effect |
| O=S(=O)(Nc1ccc(O)c(Sc2ncn[nH]2)c1)c1ccc(Cl)cc1 | inactive | 56.4% | inhibition [1]: inactive; inhibition (HUVEC [7]): inactive; inhibition (Thoracic aorta [8]): inactive; inhibition [2]: inactive |
| Cn1nnnc1Sc1cc(NC(=O)c2ccc([N+](=O)[O-])cc2)ccc1O | inactive | 10.1% | – |
| CC(C)c1cc(C(C)C)c(S(=O)(=O)Nc2ccc(O)c(Sc3ncn[nH]3)c2)c(C(C)C)c1 | 17.1% | 14.5% | – |
